According to ChEMBL document CHEMBL1158007, “Steroidal glycosides from the bulbs of Allium jesdianum” (J Nat Prod, 1999):
Values after ≈ are worked out from the molar mass of the structure shown.

What was measured:
[1] = Growth inhibition of human SK MEL28 cells after 72 hrs by MTT assay; type: functional; settings: SK-MEL-28, 72 h
A498 = assay: Growth inhibition of human A498 cells after 72 hrs by MTT assay; type: functional; settings: A498, 72 h
OVCAR-8 = assay: Growth inhibition of human OVCAR8 cells after 72 hrs by MTT assay; type: functional; settings: OVCAR-8, 72 h
SK-MEL-5 = assay: Growth inhibition of human SK-MEL-5 cells after 72 hrs by MTT assay; type: functional; settings: SK-MEL-5, 72 h
ACHN = assay: Growth inhibition of human ACHN cells after 72 hrs by MTT assay; type: functional
SW-620 = assay: Growth inhibition of human SW620 cells after 72 hrs by MTT assay; type: functional; settings: SW-620, 72 h
SN12C = assay: Growth inhibition of human SN12C cells after 72 hrs by MTT assay; type: functional; settings: read-out: LC50 (the source's name)
T47D = assay: Growth inhibition of human T47D cells after 72 hrs by MTT assay; type: functional
HL-60(TB) = assay: Growth inhibition of human HL-60(TB) cells after 72 hrs by MTT assay; type: functional; settings: HL-60, 72 h
[2] = Growth inhibition of human Hs 578T cells after 72 hrs by MTT assay; type: functional
MDA-MB-231 = assay: Growth inhibition of human MDA-MB-231cells after 72 hrs by MTT assay; type: functional; settings: MDA-MB-231, 72 h
NCI/ADR-RES = assay: Growth inhibition of human NCI/ADR-RES cells after 72 hrs by MTT assay; type: functional
SF-295 = assay: Growth inhibition of human SF-295 cells after 72 hrs by MTT assay; type: functional; settings: SF-295, 72 h
TK-10 = assay: Growth inhibition of human TK-10 cells after 72 hrs by MTT assay; type: functional; settings: TK-10, 72 h
HL-60 = assay: Cytotoxicity against human HL-60 cells after 72 hrs by MTT assay; type: functional, cell-based; settings: HL-60, 72 h
In short: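 HL-60 cells grown in RPMI 1640 with 10% FBS, L-glutamine, penicillin and streptomycin, seeded at 3 × 10^4 cells/mL, and preincubated 24 h at 37 °C in 5% CO2. Sample in EtOH-H2O (1:1) added to a final 0.01-10 µg/mL, with vehicle-only controls, for 72 h. MTT added for 4 h, then formazan dissolved in DMSO and read at 550 nm. IC50 taken from the dose-response curve.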

COLO 205 = assay: Growth inhibition of human COLO205 cells after 72 hrs by MTT assay; type: functional; settings: COLO 205, 72 h
MCF7 = assay: Growth inhibition of human MCF7 cells after 72 hrs by MTT assay; type: functional; settings: MCF7, 72 h
SK-MEL-2 = assay: Growth inhibition of human SK-MEL-2 cells after 72 hrs by MTT assay; type: functional; settings: SK-MEL-2, 72 h
NCI-H23 = assay: Growth inhibition of human NCI-H23 cells after 72 hrs by MTT assay; type: functional; settings: NCI-H23, 72 h
UACC-257 = assay: Growth inhibition of human UACC-257 cells after 72 hrs by MTT assay; type: functional; settings: UACC-257, 72 h
SF-268 = assay: Growth inhibition of human SF-268 cells after 72 hrs by MTT assay; type: functional; settings: SF-268, 72 h
OVCAR-4 = assay: Growth inhibition of human OVCAR-4 cells after 72 hrs by MTT assay; type: functional; settings: OVCAR-4, 72 h
CAKI-1 = assay: Growth inhibition of human Caki-1 cells after 72 hrs by MTT assay; type: functional; settings: CAKI-1, 72 h
SK-OV-3 = assay: Growth inhibition of human SKOV3 cells after 72 hrs by MTT assay; type: functional; settings: SK-OV-3, 72 h
EKVX = assay: Growth inhibition of human EKVX cells after 72 hrs by MTT assay; type: functional
HOP-62 = assay: Growth inhibition of human HOP-62 cells after 72 hrs by MTT assay; type: functional; settings: HOP-62, 72 h
SR = assay: Growth inhibition of human SR cells after 72 hrs by MTT assay; type: functional
UO-31 = assay: Growth inhibition of human UO-31 cells after 72 hrs by MTT assay; type: functional; settings: UO-31, 72 h
PC-3 = assay: Growth inhibition of human PC-3 cells after 72 hrs by MTT assay; type: functional; settings: PC-3, 72 h
MDA-N = assay: Growth inhibition of human MDA-N cells after 72 hrs by MTT assay; type: functional
NCI-H226 = assay: Growth inhibition of human NCI-H226 cells after 72 hrs by MTT assay; type: functional; settings: NCI-H226, 72 h
M14 = assay: Growth inhibition of human M14 cells after 72 hrs by MTT assay; type: functional; settings: M14, 72 h
[3] = read-out: LC50 (the source's name)

SMILES: C[C@@H]1CC[C@@]2(OC1)O[C@H]1C[C@H]3[C@@H]4CC[C@H]5C[C@@H](O[C@@H]6O[C@H](CO)[C@H](O[C@@H]7O[C@H](CO)[C@@H](O)[C@H](O[C@@H]8OC[C@@H](O)[C@H](O)[C@H]8O)[C@H]7O[C@@H]7O[C@H](CO)[C@@H](O)[C@H](O)[C@H]7O)[C@H](O)[C@H]6O)[C@H](O)C[C@]5(C)[C@H]4CC[C@]3(C)[C@H]1[C@@H]2C
- GI50 [1]: 15 µM
- TGI [1]: 33 µM
- CC50 [1, 3]: 71 µM
- GI50 (A498): 4.9 µM
- TGI (A498): 35 µM
- CC50 (A498; [3]): < 100 µM
- GI50 (OVCAR-8): 2.5 µM
- TGI (OVCAR-8): 6.3 µM
- CC50 (OVCAR-8; [3]): 47 µM
- GI50 (SK-MEL-5): 4.1 µM
- TGI (SK-MEL-5): 40 µM
- CC50 (SK-MEL-5; [3]): < 100 µM
- GI50 (ACHN): 2.8 µM
- TGI (ACHN): 12 µM
- CC50 (ACHN; [3]): 38 µM
- GI50 (SW-620): 1.7 µM
- TGI (SW-620): 19 µM
- CC50 (SW-620; [3]): 78 µM
- CC50 (SN12C): < 100 µM
- GI50 (T47D): 5.4 µM
- TGI (T47D): 28 µM
- CC50 (T47D; [3]): < 100 µM
- GI50 (HL-60(TB)): 4.7 µM
- TGI (HL-60(TB)): 48 µM
- CC50 (HL-60(TB); [3]): < 100 µM
- GI50 [2]: 17 µM
- TGI [2]: 32 µM
- CC50 [2, 3]: 63 µM
- GI50 (MDA-MB-231): 1.8 µM
- TGI (MDA-MB-231): 13 µM
- CC50 (MDA-MB-231; [3]): 87 µM
- GI50 (NCI/ADR-RES): 2.8 µM
- TGI (NCI/ADR-RES): 12 µM
- CC50 (NCI/ADR-RES; [3]): 46 µM
- GI50 (SF-295): 12 µM
- TGI (SF-295): 49 µM
- CC50 (SF-295; [3]): < 100 µM
- GI50 (TK-10): 4.4 µM
- TGI (TK-10): < 100 µM
- CC50 (TK-10; [3]): < 100 µM
- IC50 (HL-60): 1.5 µg/mL (≈ 1.43 µM)
- GI50 (COLO 205): 1.4 µM
- TGI (COLO 205): 32 µM
- CC50 (COLO 205; [3]): < 100 µM
- GI50 (MCF7): 0.3 µM
- TGI (MCF7): 0.62 µM
- CC50 (MCF7; [3]): 1.9 µM
- GI50 (SK-MEL-2): 5.5 µM
- TGI (SK-MEL-2): 19 µM
- CC50 (SK-MEL-2; [3]): 48 µM
- GI50 (NCI-H23): 2 µM
- TGI (NCI-H23): 8.7 µM
- CC50 (NCI-H23; [3]): 36 µM
- GI50 (UACC-257): 17 µM
- TGI (UACC-257): 36 µM
- CC50 (UACC-257; [3]): 71 µM
- GI50 (SF-268): 13 µM
- TGI (SF-268): 28 µM
- CC50 (SF-268; [3]): 59 µM
- GI50 (OVCAR-4): 2 µM
- TGI (OVCAR-4): 4.6 µM
- CC50 (OVCAR-4; [3]): 13 µM
- GI50 (CAKI-1): 1.4 µM
- TGI (CAKI-1): 18 µM
- CC50 (CAKI-1; [3]): < 100 µM
- GI50 (SK-OV-3): 13 µM
- TGI (SK-OV-3): 41 µM
- CC50 (SK-OV-3; [3]): < 100 µM
- GI50 (EKVX): 11 µM
- TGI (EKVX): 27 µM
- CC50 (EKVX; [3]): 63 µM
- GI50 (HOP-62): 1.2 µM
- TGI (HOP-62): 2.8 µM
- CC50 (HOP-62; [3]): 6.2 µM
- GI50 (SR): 63 µM
- TGI (SR): < 100 µM
- CC50 (SR; [3]): < 100 µM
- GI50 (UO-31): 2.4 µM
- TGI (UO-31): 12 µM
- CC50 (UO-31; [3]): 50 µM
- GI50 (PC-3): 3.1 µM
- TGI (PC-3): 15 µM
- CC50 (PC-3; [3]): 41 µM
- GI50 (MDA-N): 11 µM
- TGI (MDA-N): 28 µM
- CC50 (MDA-N; [3]): 74 µM
- GI50 (NCI-H226): 15 µM
- TGI (NCI-H226): 34 µM
- CC50 (NCI-H226; [3]): 76 µM
- GI50 (M14): 16 µM
- TGI (M14): 35 µM
- CC50 (M14; [3]): 74 µM
